Reference: ChEMBL document CHEMBL4304782, “Antioxidant, Anti-inflammatory, and Neuroprotective Effects of Novel Vinyl Sulfonate Compounds as Nrf2 Activator” (ACS Med Chem Lett, 2019)
Activity calls are given as the source filed them. The rule behind the calls is not given here.

How the values were obtained:
BV-2 = test: Antiinflammatory activity in mouse BV2 cells assessed as reduction in LPS-induced iNOS expression at 3 to 10 uM incubated for 6 hrs followed by LPS stimulation for 12 hrs by RT-qPCR analysis; format: functional, cell-based
Outline: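 BV-2 cells pretreated with compound 6 h, then stimulated with 1 μg/mL LPS for 12 h; protein and mRNA levels quantified relative to LPS-stimulated control; mean ± SD (n = 3); paired t test.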

[1] = Cytotoxicity against mouse BV2 cells assessed as cell viability at 10 uM incubated for 6 hrs by CCK-8 assay relative to control; format: cell-based, BV-2; details: read-out: Activity
Outline: (§1)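 BV-2 cells exposed to compound for 6 h, then viability measured; percent survival reported.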

Mus musculus [2] = test: Protection against MPTP-induced DAergic neurotoxicity in C57BL/6 mouse model of Parkinson's disease assessed as reduction in SNpc microglial activation by measuring Iba1 fluorescent intensity at 20 mg/kg/day, administered for 7 consecutive days by TH/Iba1 double immunostaining-based assay; format: functional, organism-based; details: in the assay text read “administered for 3 consecutive days” for “administered for 7 consecutive days”
Outline: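 Double immunofluorescence for TH and Iba-1 on coronal substantia nigra sections 10 days after i.p. MPTP; relative Iba-1 intensity compared, n = 9 per group; mean ± SEM; one-way ANOVA with Tukey's test.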

[3] = molecular target: T1, Nuclear factor erythroid 2-related factor 2 (Mus musculus) (UniProt Q60795); test: Activation of Nrf2 in mouse BV-2 cells assessed as increase in HO-1 level at 0.3 to 10 uM incubated for 12 hrs by Western blot analysis relative to control; format: cell-based
T1 sequence (whole entry): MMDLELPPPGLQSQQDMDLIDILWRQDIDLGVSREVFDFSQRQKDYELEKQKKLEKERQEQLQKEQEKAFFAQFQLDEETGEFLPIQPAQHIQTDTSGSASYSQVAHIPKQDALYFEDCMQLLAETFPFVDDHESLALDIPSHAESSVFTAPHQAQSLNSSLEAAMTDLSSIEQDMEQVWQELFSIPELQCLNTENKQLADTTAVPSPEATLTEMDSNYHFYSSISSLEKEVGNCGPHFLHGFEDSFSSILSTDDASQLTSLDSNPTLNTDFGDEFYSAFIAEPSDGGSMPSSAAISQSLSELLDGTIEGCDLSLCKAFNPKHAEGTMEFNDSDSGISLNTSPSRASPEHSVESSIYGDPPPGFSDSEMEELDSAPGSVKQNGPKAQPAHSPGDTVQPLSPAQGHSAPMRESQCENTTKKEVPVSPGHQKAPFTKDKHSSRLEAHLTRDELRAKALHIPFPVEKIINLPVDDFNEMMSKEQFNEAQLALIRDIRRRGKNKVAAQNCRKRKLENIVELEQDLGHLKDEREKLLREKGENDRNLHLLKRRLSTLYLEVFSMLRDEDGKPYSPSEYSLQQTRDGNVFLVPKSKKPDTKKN
Outline: (§2)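 BV-2 cells treated for 12 h; HO-1, GCLM, GCLC protein by Western blot, normalized to β-actin; at least duplicate cultures, fold induction over untreated control ± SEM; paired t test.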

[4] = molecular target: T2, Nuclear factor erythroid 2-related factor 2 (Homo sapiens) (UniProt Q16236); test: Activation of Nrf2 in human SH-SY5Y cells assessed as increase in GCLM level at 0.3 to 3 uM incubated for 6 to 24 hrs by Western blot analysis relative to control; format: cell-based
T2 sequence (whole entry): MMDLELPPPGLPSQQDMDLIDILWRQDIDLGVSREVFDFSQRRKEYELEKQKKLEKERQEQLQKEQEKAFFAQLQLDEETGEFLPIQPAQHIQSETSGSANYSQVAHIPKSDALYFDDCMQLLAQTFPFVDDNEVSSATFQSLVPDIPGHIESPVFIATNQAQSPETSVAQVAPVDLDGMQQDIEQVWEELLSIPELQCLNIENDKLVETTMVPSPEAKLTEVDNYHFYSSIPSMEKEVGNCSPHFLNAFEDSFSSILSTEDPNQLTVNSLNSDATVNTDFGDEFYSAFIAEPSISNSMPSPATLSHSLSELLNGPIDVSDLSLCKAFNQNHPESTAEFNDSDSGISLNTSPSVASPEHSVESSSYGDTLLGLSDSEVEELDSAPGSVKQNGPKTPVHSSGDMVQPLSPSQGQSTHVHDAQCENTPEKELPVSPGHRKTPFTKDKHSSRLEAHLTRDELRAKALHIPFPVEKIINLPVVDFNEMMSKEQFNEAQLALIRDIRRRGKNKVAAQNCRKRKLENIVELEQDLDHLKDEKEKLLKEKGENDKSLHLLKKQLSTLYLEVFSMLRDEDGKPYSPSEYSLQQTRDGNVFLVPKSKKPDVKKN
Outline: (§3)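 SH-SY5Y neuroblastoma cells treated for 6 or 24 h, then harvested; NQO1, GCLM, GCLC protein by Western blot with β-actin loading control; at least duplicate cultures, averaged, fold of untreated control ± SEM; paired t test.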

[5] = molecular target: T1, Nuclear factor erythroid 2-related factor 2 (Mus musculus); test: Activation of Nrf2 in mouse BV-2 cells assessed as upregulation of GCLC mRNA expression at 1 to 10 uM incubated for 3 hrs by RT-qPCR analysis relative to control; format: cell-based
Outline: (§4)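 BV-2 cells exposed to a range of concentrations for 3 h; HO-1, GCLM and GCLC mRNA quantified by RT-qPCR, normalized to β-actin; at least duplicate cultures, fold of untreated control ± SEM; paired t test.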

[6] = Cytotoxicity against mouse BV2 cells assessed as cell viability at 3 uM incubated for 6 hrs by CCK-8 assay relative to control; format: cell-based, BV-2; details: read-out: Activity; outline: as §1
Mus musculus [7] = test: Protection against MPTP-induced DAergic neurotoxicity in C57B/6 mouse model of Parkinson's disease assessed as […] at 20 mg/kg, po observed after 7 days by microscopic analysis; format: functional, organism-based
Outline: (§5)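 MPTP mouse model with 20 mg/kg oral dosing; striatal and substantia nigra sections collected 7 days later and stained for tyrosine hydroxylase; striatal TH density and nigral TH-positive neuron counts; mean ± SEM; one-way ANOVA with Tukey's test.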

Mus musculus [8] = test: Protection against MPTP-induced DAergic neurotoxicity in C57B/6 mouse model of Parkinson's disease assessed as restoration of TH-positive neurons cell density in striatum at 20 mg/kg, po observed after 7 days by microscopic analysis; format: functional, organism-based; outline: as §5
[9] = molecular target: T1, Nuclear factor erythroid 2-related factor 2 (Mus musculus); test: Activation of Nrf2 in mouse BV-2 cells assessed as increase in total Nrf2 level at 10 uM by Western blot analysis relative to control; format: cell-based
Outline: (§6)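 BV-2 microglia treated 0.3–10 μM; Nrf2 measured by Western blot in nuclear extracts and whole-cell lysates; at least duplicate cultures, averaged, expressed as fold of untreated control ± SEM; paired t test.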

[10] = molecular target: T1, Nuclear factor erythroid 2-related factor 2 (Mus musculus); test: Activation of Nrf2 in mouse BV-2 cells assessed as increase in GCLM level at 0.3 to 10 uM incubated for 12 hrs by Western blot analysis relative to control; format: cell-based; outline: as §2
Mus musculus [11] = test: (§7) Anti-parkinson's activity in MPTP-induced C57Bl/6 mouse model of Parkinson's disease assessed as restoration of descent time at 20 mg/kg, po administered for 3 consecutive days prior and subsequent to MPTP administration (four injections of MPTP, 2 h intervals, 20 mg/kg, i.p. injection by vertical grid test; format: functional, organism-based
Outline: (§8)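 Mice dosed 20 mg/kg p.o. (or vehicle) for 3 consecutive days before and after MPTP (four i.p. injections, 20 mg/kg, 2 h apart); vertical grid test (turning, descent, total time) and coat-hanger scoring; n = 10–12 per group; mean ± SEM; one-way ANOVA with Tukey's test.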

[12] = molecular target: T1, Nuclear factor erythroid 2-related factor 2 (Mus musculus); test: Activation of Nrf2 in mouse BV-2 cells assessed as increase in total Nrf2 level at 0.3 uM by Western blot analysis relative to control; format: cell-based; outline: as §6
[13] = molecular target: T2, Nuclear factor erythroid 2-related factor 2 (Homo sapiens); test: Activation of Nrf2 in human SH-SY5Y cells assessed as increase in GCLM level incubated for 6 to 24 hrs by Western blot analysis; format: cell-based; outline: as §3
[14] = molecular target: T1, Nuclear factor erythroid 2-related factor 2 (Mus musculus); test: Activation of Nrf2 in mouse BV-2 cells assessed as increase in nuclear Nrf2 level at 10 uM by Western blot analysis relative to control; format: cell-based; outline: as §6
Mus musculus [15] = test: as §7, with “total” for “descent”; format: functional, organism-based; outline: as §8
[16] = Cytotoxicity against mouse BV2 cells assessed as cell viability at 1 uM incubated for 6 hrs by CCK-8 assay relative to control; format: cell-based, BV-2; details: read-out: Activity; outline: as §1
[17] = molecular target: T1, Nuclear factor erythroid 2-related factor 2 (Mus musculus); test: Activation of Nrf2 in mouse BV-2 cells assessed as upregulation of HO-1 mRNA expression at 1 to 10 uM incubated for 3 hrs by RT-qPCR analysis relative to control; format: cell-based; outline: as §4

## COc1ccccc1OS(=O)(=O)/C=C/c1ccccc1Cl
BV-2
  Activity: Active
[1]
  viability at 6 h, 10 µM: 95.9%
Mus musculus [2]
  Activity: Active
[3]
  fold change (FC): 10.3
[4]
  fold change (FC): 2.9
[5]
  fold change (FC): 2.3
[6]
  viability at 6 h, 3 µM: 97.6%
Mus musculus [7]
  Activity: Active
Mus musculus [8]
  Activity: Active
[9]
  fold change (FC): 6.7
[10]
  fold change (FC): 5.6
Mus musculus [11]
  Activity: Active
[12]
  fold change (FC): 3.3
[13]
  Activity: Dose-dependent effect
[14]
  fold change (FC): 17.6
Mus musculus [15]
  Activity: Active
[16]
  viability at 6 h, 1 µM: 98%
[17]
  fold change (FC): 10.7
